For orientation: EC50 means the concentration at which the effect is half-maximal. As a reminder, the Ki is a measure of affinity in units of concentration, obtained from inhibition or displacement. High values mean lower affinity, low ones higher affinity. For orientation: inhibition means the share of the control response that was lost under treatment.

We go through eleven compounds from ChEMBL document CHEMBL4325833, “Discovery of a Potent, Selective, and Brain-Penetrant Small Molecule that Activates the Orphan Receptor GPR88 and Reduces Alcohol Intake” (J Med Chem, 2018).

The source made the active and inactive calls. The rule behind the calls is not given here.

Data set [1] concerns the target G protein-coupled receptor 88 (Homo sapiens, UniProt Q9GZN0).
Data set [2] concerns the target G protein-coupled receptor 88 (Mus musculus, UniProt Q9EPB7). The data set is described as follows: Agonist activity at GPR88 in wild type mouse striatal membranes assessed as increase in [35S]-GTPgammaS binding after 1 hr by liquid scintillation counting. The class given is functional, cell membranes, Striatum, Membrane.
The species entered for data set [3] is Mus musculus. The data set is described as follows: Increase in [35S]-GTPgammaS binding in GPR88 knocked out mouse striatal membranes at 10 uM after 1 hr by liquid scintillation counting. The class given is functional, cell membranes. The note with it: Striatal membrane. In general terms: GTPγS is a poorly hydrolysed GTP analogue; its binding reports G protein activation.

The species named for data set [4] is Mus musculus. The data set is described as follows: Increase in [35S]-GTPgammaS binding in GPR88 knocked out mouse striatal membranes at 100 uM after 1 hr by liquid scintillation counting. The class given is functional, cell membranes. The note with it: Striatal membrane. The gist of the method: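 Striata from GPR88 KO mice. Membranes made by sucrose homogenization and differential centrifugation (2500g, then 23000g). 2 µg protein per well incubated 1 h at 25 °C with 0.1 nM [35S]-GTPγS and GDP. Nonspecific binding taken with 10 µM GTPγS. Read by liquid scintillation counting, expressed as % above basal. Two independent experiments in triplicate.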

Data set [5] can be described thus: Displacement of [3H]-dihydrotetrabenazine from VMAT in human platelet cell membranes after 60 mins by scintillation counting. The procedure, abridged:
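VMAT affinity follow-up run by Eurofins PanLabs under their standard protocols. Full concentration–displacement curves were run in duplicate. IC50 came from nonlinear regression and was converted to Ki by Cheng–Prusoff, using the radioligand concentration and historical Kd of the ligand.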
In general terms: Loss of bound radioactivity is the signal in a displacement assay; it reports binding, not function.

The subject of data set [6] is VMAT. Put plainly: Displacement of [3H]-dihydrotetrabenazine from VMAT in human platelet cell membranes at 10 uM after 60 mins by scintillation counting relative to control. The following applies: probe [3H]-dihydrotetrabenazine. The gist of the method:
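Radioligand binding screen run by Eurofins PanLabs under their standard protocols, single concentration 10 μM. Percent inhibition of radioligand binding is the average of two determinations.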

In data set [7] the target is KOR (kappa-type opioid receptor) (Homo sapiens, UniProt P41145). Put plainly: Binding affinity to human full length KOR assessed as reduction in radioligand binding at 10 uM after 60 mins by scintillation counting relative to control. The gist of the method:
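Outsourced radioligand binding screen, one of 38 GPCR, ion channel and transporter targets, run to the provider's standard protocols. Test concentration was a single 10 µM. Percent inhibition of radioligand binding is the average of two determinations.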

The subject of data set [8] is Rattus norvegicus. Put plainly: Decrease in alcohol self administration in Long-Evans rat assessed as reduction in alcohol lever responses at 5 to 20 mg/kg, ip administered 30 mins prior to a self-administration session. The class given is functional, organism-based.

Sequence of G protein-coupled receptor 88 (Homo sapiens, UniProt Q9GZN0) (Q9GZN0 whole entry): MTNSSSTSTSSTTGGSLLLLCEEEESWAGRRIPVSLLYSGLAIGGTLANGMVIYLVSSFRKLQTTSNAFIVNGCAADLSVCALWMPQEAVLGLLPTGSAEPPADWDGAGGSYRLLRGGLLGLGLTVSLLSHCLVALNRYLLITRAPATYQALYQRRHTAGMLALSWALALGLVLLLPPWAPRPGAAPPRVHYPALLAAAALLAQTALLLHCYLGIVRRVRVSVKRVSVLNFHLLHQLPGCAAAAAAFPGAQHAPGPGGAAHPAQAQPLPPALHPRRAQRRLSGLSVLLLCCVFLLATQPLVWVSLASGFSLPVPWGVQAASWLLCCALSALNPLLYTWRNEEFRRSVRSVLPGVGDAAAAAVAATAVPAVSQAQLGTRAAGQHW
Sequence of KOR (kappa-type opioid receptor) (P41145 whole entry): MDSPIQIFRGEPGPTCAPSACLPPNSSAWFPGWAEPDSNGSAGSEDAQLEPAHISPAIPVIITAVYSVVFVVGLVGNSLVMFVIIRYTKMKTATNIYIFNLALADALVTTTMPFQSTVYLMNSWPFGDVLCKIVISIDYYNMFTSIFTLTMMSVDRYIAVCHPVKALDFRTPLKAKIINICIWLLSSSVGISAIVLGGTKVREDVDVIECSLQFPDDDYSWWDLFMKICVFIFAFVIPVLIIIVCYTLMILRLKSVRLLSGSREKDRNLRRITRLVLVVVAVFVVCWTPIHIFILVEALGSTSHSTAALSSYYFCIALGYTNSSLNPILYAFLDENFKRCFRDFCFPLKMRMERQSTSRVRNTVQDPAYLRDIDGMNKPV
Sequence of G protein-coupled receptor 88 (Mus musculus, UniProt Q9EPB7) (Q9EPB7 whole entry): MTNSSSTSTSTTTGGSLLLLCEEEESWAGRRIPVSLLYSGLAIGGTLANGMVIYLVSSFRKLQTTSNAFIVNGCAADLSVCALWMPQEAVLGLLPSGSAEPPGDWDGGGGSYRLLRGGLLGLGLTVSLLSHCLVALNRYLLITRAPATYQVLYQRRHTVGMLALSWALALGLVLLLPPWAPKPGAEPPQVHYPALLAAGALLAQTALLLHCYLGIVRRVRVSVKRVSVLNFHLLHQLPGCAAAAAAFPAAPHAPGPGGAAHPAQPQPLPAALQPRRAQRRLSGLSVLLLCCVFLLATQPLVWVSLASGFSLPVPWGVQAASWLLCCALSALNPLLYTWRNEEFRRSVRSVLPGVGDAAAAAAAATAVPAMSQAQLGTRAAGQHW

The compound `CCCc1ccc(-c2ccc(N(C[C@@H](N)Cc3ccccc3)C(=O)[C@@H]3C[C@H]3c3ccccn3)cc2)cc1` returned an EC50 in data set [1] of 501 nM.

Consider `CCCc1ccc(-c2ccc(N(C[C@@H](N)C(C)C)C(=O)[C@@H]3C[C@H]3c3ccccn3)cc2)cc1`, for which the EC50 in data set [1] stood at 158 nM.

Compound `CCCc1ccc(-c2ccc(N(C[C@@H](N)[C@@H](C)OC)C(=O)[C@@H]3C[C@H]3c3ccccn3)cc2)cc1` (relative stereo) displayed an EC50 in data set [1] of 63 nM.

Compound `COc1ccc(-c2ccc(N(C[C@@H](N)[C@@H](C)OC)C(=O)[C@@H]3C[C@H]3c3ccccn3)cc2)cc1` (relative stereo) registered an EC50 in data set [1] of 126 nM.

For `CCCc1ccc(-c2ccc(N(C[C@@H](N)[C@@H](C)CC)C(=O)[C@@H]3C[C@H]3c3ccccn3)cc2)cc1`, the EC50 in data set [2] was found to be 1140 nM. For the same compound, in data set [3], the result was Active.

In data set [1], `CCCc1ccc(-c2ccc(N(CC(C)(C)N)C(=O)[C@@H]3C[C@H]3c3ccccn3)cc2)cc1` (relative stereo) displayed an EC50 of 316 nM.

Regarding `COCc1ccc(-c2ccc(N(C[C@@H](N)[C@@H](C)OC)C(=O)[C@@H]3C[C@H]3c3ccccn3)cc2)cc1`, the outcome in data set [4] was inactive. The same compound registered a Ki in data set [5] of 4230 nM. The inhibition at 1 h, 10 µM is 54% in data set [6] and 64% in data set [7]. Also, the Activity entry in data set [8] was “Dose-dependent effect”.

Regarding `CCCc1ccc(-c2ccc(N(C[C@@H](N)CC(C)C)C(=O)[C@@H]3C[C@H]3c3ccccn3)cc2)cc1`, it took 126 nM to reach a half-maximal effect in data set [1] (EC50).

`CCCc1ccc(-c2ccc(N(C[C@H](C)N)C(=O)[C@@H]3C[C@H]3c3ccccn3)cc2)cc1` had an EC50 in data set [1] of 398 nM.

The compound `CCCc1ccc(-c2ccc(N(CCN)C(=O)[C@@H]3C[C@H]3c3ccccn3)cc2)cc1` displayed an EC50 in data set [1] of 501 nM.

The compound `CCCc1ccc(-c2ccc(N(C[C@@H](N)c3ccccc3)C(=O)[C@@H]3C[C@H]3c3ccccn3)cc2)cc1` (relative stereo) showed a half-maximal effective concentration (EC50) in data set [1] of 1260 nM.
